The text below walks through data of ChEMBL document CHEMBL1156157, “1,7-Disubstituted oxyindoles are potent and selective EP(3) receptor antagonists” (Bioorg Med Chem Lett, 2010).

Series [1] in a line: Metabolic stability in rat liver microsomes assessed as parent compound remaining after 30 mins. It counts as ADME, Microsome. The settings on record: read-out: Stability. In short, it runs like this: (§1)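 Compounds incubated with liver microsomes from human, rat, mouse, dog or monkey. Read-out is percent parent compound remaining at 30 min of incubation.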
A general note: Liver microsomes are vesicles of endoplasmic reticulum, rich in cytochrome P450 enzymes.

Series [2] is filed under the species Rattus norvegicus. Nature of the series: Antithrombotic activity in rat assessed as platelet aggregation. It counts as functional. The procedure, abridged: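 Functional EP3 antagonism measured in a rat platelet aggregation assay. Values reported as EC50 in nM.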
Series [3] concerns the target T1, Prostaglandin E2 receptor EP3 subtype (Homo sapiens, UniProt P43115).
T1 sequence (P43115 whole entry): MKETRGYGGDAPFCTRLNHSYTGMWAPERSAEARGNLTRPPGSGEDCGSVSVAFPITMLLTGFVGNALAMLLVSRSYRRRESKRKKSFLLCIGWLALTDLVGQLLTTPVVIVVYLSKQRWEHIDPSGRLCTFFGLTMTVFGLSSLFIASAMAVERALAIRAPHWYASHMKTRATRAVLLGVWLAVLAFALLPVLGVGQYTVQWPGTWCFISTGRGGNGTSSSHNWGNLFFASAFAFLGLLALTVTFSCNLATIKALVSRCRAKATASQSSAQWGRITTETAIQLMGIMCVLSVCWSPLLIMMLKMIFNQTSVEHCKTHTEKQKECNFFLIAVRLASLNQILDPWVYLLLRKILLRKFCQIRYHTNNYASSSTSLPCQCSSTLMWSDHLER
Nature of the series: Displacement of [3H]PGE2 from human EP3 receptor in presence of 10% human serum.

The nature of series [4]: Metabolic stability in mouse liver microsomes assessed as parent compound remaining after 30 mins. It counts as ADME, Microsome. The settings on record: read-out: Stability. In short, it runs like this: as §1
Series [5] concerns the target T1, Prostaglandin E2 receptor EP3 subtype. Kind of series: Displacement of [3H]PGE2 from human EP3 receptor in buffer. Background: In a radioligand displacement assay an active substance lowers the binding of a labelled ligand.
Series [6] addresses Cytochrome P450 3A4 (Homo sapiens, UniProt P08684). Nature of the series: Inhibition of human CYP3A4 using 7-benzyloxy-4-trifluoromethylcoumarin as substrate. The format is ADME. The procedure, abridged:
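Inhibition of human CYP3A4 with 7-benzyloxy-4-trifluoromethylcoumarin (BFC) as substrate. Values given as IC50.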

Series [7] can be described thus: Metabolic stability in human liver microsomes assessed as parent compound remaining after 30 mins. The format is ADME, Microsome. The settings on record: read-out: Stability. In short, it runs like this: as §1
A short description of series [8]: Metabolic stability in monkey liver microsomes assessed as parent compound remaining after 30 mins. The format is ADME, Macaca mulatta, Microsome. Particulars: rhesus monkey, read-out: Stability; call rule not given here. The procedure, abridged:
as §1

The nature of series [9]: Metabolic stability in dog liver microsomes assessed as parent compound remaining after 30 mins. It counts as ADME, Canis lupus familiaris, Microsome. Particulars: read-out: Stability. The procedure, abridged:
as §1

The target of series [10] is T1, Prostaglandin E2 receptor EP3 subtype. Nature of the series: Partial displacement of [3H]PGE2 from human EP3 receptor in presence of 10% human serum.

Structures are written as SMILES.

Sequence of Cytochrome P450 3A4 (P08684 whole entry): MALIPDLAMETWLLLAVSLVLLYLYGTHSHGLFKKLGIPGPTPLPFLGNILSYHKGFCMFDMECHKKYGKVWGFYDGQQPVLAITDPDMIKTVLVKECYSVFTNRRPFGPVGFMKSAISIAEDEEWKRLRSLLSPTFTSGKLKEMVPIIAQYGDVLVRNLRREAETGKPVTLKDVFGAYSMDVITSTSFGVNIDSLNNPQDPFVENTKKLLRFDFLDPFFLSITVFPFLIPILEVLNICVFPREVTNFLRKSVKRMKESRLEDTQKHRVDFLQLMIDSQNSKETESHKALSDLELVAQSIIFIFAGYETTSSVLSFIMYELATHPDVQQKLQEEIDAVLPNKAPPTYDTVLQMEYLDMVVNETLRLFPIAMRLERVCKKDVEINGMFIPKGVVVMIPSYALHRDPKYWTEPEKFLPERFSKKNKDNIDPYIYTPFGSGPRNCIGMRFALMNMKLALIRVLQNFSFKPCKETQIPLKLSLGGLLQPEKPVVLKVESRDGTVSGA

One may read the IC50 as the concentration that gives 50% inhibition. For `O=C(/C=C/c1cccc2c1N(Cc1ccc3ccccc3c1)C(=O)C2(F)F)NS(=O)(=O)c1cc(Cl)c(Cl)s1`, the results for the remaining at 0.5 h in [1], in [4] and in series [7] were 71.8%, 80.7% and 79.3%, respectively. Also, the figures for the IC50 in series [2], in [3] and in series [5] were greater than 800 nM, 20.8 nM and 11.6 nM, respectively. Further, in [6], the “inhibition (INH)” value is recorded as “Active”.

For the molecule `O=C(/C=C/c1cccc2c1N(Cc1ccc(Cl)cc1Cl)C(=O)C2(F)F)NS(=O)(=O)c1ccc(Cl)c(Cl)c1`, the remaining at 0.5 h in [1] was found to be 70.4%; in [4], 82.8%; in series [7], 73.1%. Besides, the figures for the IC50 in [2], in series [3] and in series [5] were greater than 800 nM, 5.5 nM and 0.2 nM, respectively. In addition, the “inhibition (INH)” value in series [6] is “Active”.

On to `O=C(/C=C/c1cccc2c1N(Cc1ccc(Cl)cc1Cl)C(=O)C2(F)F)NS(=O)(=O)c1cccc(Cl)c1`, for which the remaining at 0.5 h in series [1] was 62.2%; in series [4], 31.2%; in series [7], 66.6%. For the same molecule, the concentration for half-maximal inhibition (IC50) in series [2] is greater than 800 nM; in series [3], 7.7 nM; in [5] it was 0.2 nM. The “inhibition (INH)” value in series [6] is “Active”.

Take `O=C(/C=C/c1cccc2c1N(Cc1ccc3ccccc3c1)C(=O)C2(F)F)NS(=O)(=O)c1cc(F)c(F)cc1F`: the remaining at 0.5 h in series [1] was found to be 54.2%; in [4], 47.9%; in series [7], 68.8%. The IC50 was greater than 800 nM in series [2], 9.3 nM in [3] and 0.3 nM in series [5]. In addition, in series [6], the “inhibition (INH)” value is recorded as “Active”.

With `CC1C(=O)N(Cc2ccc3ccccc3c2)c2c(/C=C/C(=O)NS(=O)(=O)c3cccs3)cccc21` (centres undefined), the remaining at 0.5 h in series [1] turned out to be 48%; in series [4] it was 32.6%; in [8], 35.3%; in [9] it was 81.8%; in series [7], 43.5%. Further, the IC50 in [3] is 96.5 nM; in series [5] it was 3.5 nM.

For the molecule `O=C(/C=C/c1cccc2c1N(Cc1ccc(F)c(F)c1)C(=O)C2(F)F)NS(=O)(=O)c1ccc(F)c(F)c1`, the IC50 was greater than 800 nM in series [2], 251 nM in [3] and 1.3 nM in series [5]. The “inhibition (INH)” value in series [6] is given as “Active”.

Regarding `O=C(/C=C/c1cccc2c1N(Cc1ccc3ccccc3c1)C(=O)C2(F)F)NS(=O)(=O)c1ccc(Cl)c(Cl)c1`, the remaining at 0.5 h in series [1] is 62.1%; in series [4], 41.3%; in [7] it was 79.4%. Further, the figures for the IC50 in series [2], in series [3] and in series [5] were greater than 800 nM, 4.5 nM and 0.3 nM, respectively. Further, the “inhibition (INH)” value in series [6] is “Active”.

In the case of `O=C(/C=C/c1cccc2c1N(Cc1ccc(Cl)cc1Cl)C(=O)C2(F)F)NS(=O)(=O)c1cc(F)c(F)cc1F`, the remaining at 0.5 h in series [1] was found to be 77.4%; in [4] it was 60.6%; in [7] it was 74.6%. Moreover, the concentration for half-maximal inhibition (IC50) was greater than 800 nM in series [2], 5.6 nM in [3] and 0.2 nM in series [5]. Further, the “inhibition (INH)” value in series [6] is reported as “Active”.

In the case of `O=C(/C=C/c1cccc2c1N(Cc1ccc3ccccc3c1)C(=O)C2(F)F)NS(=O)(=O)c1ccc(F)cc1`, the IC50 in [2] is greater than 800 nM; in [3] it was 27.2 nM; in [5], 2.7 nM. Moreover, in series [6], the “inhibition (INH)” value was “Active”.

As for `O=C(/C=C/c1cccc2c1N(Cc1ccc3ccccc3c1)C(=O)C2(F)F)NS(=O)(=O)c1ccc(Cl)cc1`, the IC50 is greater than 800 nM in [2], 125 nM in [3] and 5.5 nM in series [5]. Also, in [6], the “inhibition (INH)” value is reported as “Active”.

Regarding `O=C(/C=C/c1cccc2c1N(Cc1ccc(Cl)cc1Cl)C(=O)C2)NS(=O)(=O)c1cccs1`, the IC50 in series [5] was 56 nM; in series [10] it was “Active”.

On to `O=C(/C=C/c1cccc2c1N(Cc1ccc3ccccc3c1)C(=O)C2(F)F)NS(=O)(=O)c1ccc(F)c(F)c1`, for which the figures for the remaining at 0.5 h in [1], in [4] and in [7] were 45%, 47.1% and 68.1%, respectively. Also, the IC50 in [2] was greater than 800 nM; in series [3] it was 5 nM; in series [5], 0.2 nM. The “inhibition (INH)” value in series [6] was “Active”.

For the molecule `O=C(/C=C/c1cccc2c1N(Cc1ccc(Cl)cc1Cl)C(=O)C2(F)F)NS(=O)(=O)c1ccc(F)c(F)c1`, the results for the remaining at 0.5 h in [1], in series [4] and in [7] were 80.1%, 71% and 74.4%, respectively. Besides, the IC50 is greater than 800 nM in series [2], 6.5 nM in series [3] and 0.2 nM in [5]. Further, the “inhibition (INH)” value in series [6] is “Active”.

What is called EC50 is the concentration needed to bring the measured effect to its halfway point. On to `CC1C(=O)N(Cc2ccc3ccccc3c2)c2c(/C=C/C(=O)NS(=O)(=O)c3cc(Cl)c(Cl)s3)cccc21` (centres undefined), for which the remaining at 0.5 h stood at 8% in [1], 67.7% in [4], 67.7% in series [9] and 48.2% in series [7]. For the same molecule, in series [2], the EC50 turned out to be 2 nM. In addition, the results for the IC50 in series [3] and in series [5] were 3.2 nM and 4.4 nM, respectively.

With `O=C(/C=C/c1cccc2c1N(Cc1ccc(Cl)cc1Cl)C(=O)C2(F)F)NS(=O)(=O)c1ccc(F)cc1`, the IC50 is greater than 800 nM in series [2], 64.7 nM in [3] and 0.2 nM in [5]. Also, the “inhibition (INH)” value in series [6] was “Active”.

Regarding `O=C(/C=C/c1cccc2c1N(Cc1ccc(F)c(F)c1)C(=O)C2(CO)CO)NS(=O)(=O)c1ccc(F)c(F)c1`, the IC50 in [5] is 45.4 nM; in series [10] it was “Active”.

As for `O=C(/C=C/c1cccc2c1N(Cc1ccc(F)c(F)c1)C(=O)C2(F)F)NS(=O)(=O)c1cc(Cl)c(Cl)s1`, the results for the IC50 in series [2], in [3] and in series [5] were greater than 800 nM, 980 nM and 7.2 nM, respectively. Besides, the “inhibition (INH)” value in series [6] was “Active”.

As to `O=C(/C=C/c1cccc2c1N(Cc1ccc(Cl)cc1Cl)C(=O)C2(F)F)NS(=O)(=O)c1ccc(Cl)cc1`, the IC50 in series [2] was greater than 800 nM; in series [3], 251 nM; in series [5] it was 1.1 nM. Besides, the “inhibition (INH)” value in series [6] is given as “Active”.

`O=C(/C=C/c1cccc2c1N(Cc1ccc3ccccc3c1)C(=O)C2(F)F)NS(=O)(=O)c1cccc(Cl)c1`: the remaining at 0.5 h in [1] stood at 21%; in series [4], 21.6%; in [7], 64.5%. Also, the figures for the IC50 in series [2], in [3] and in series [5] were greater than 800 nM, 1.9 nM and 0.1 nM, respectively. For the same molecule, the “inhibition (INH)” value in series [6] is recorded as “Active”.

On to `O=C(/C=C/c1cccc2c1N(Cc1ccc(Cl)cc1Cl)C(=O)C2(F)F)NS(=O)(=O)c1cccs1`, for which the IC50 in series [2] is greater than 800 nM; in series [5], 237 nM; in series [10], “Active”. Further, in [6], the “inhibition (INH)” value is “Active”.

On to `O=C(/C=C/c1cccc2c1N(Cc1ccc(F)c(F)c1)C(=O)C2(F)F)NS(=O)(=O)c1cccc(Cl)c1`, for which the IC50 in series [2] was greater than 800 nM; in [3], 416 nM; in [5], 5 nM. Besides, the “inhibition (INH)” value in series [6] was “Active”.

On to `O=C(/C=C/c1cccc2c1N(Cc1ccc(Cl)cc1Cl)C(=O)C2(F)F)NS(=O)(=O)c1cc(Cl)c(Cl)s1`, for which the remaining at 0.5 h in series [1] was 94.8%; in [4], 100%; in [8] it was 67.3%; in series [9] it was 83.3%; in [7] it was 94.4%. Besides, the values for the half-maximal inhibitory concentration (IC50) in series [2], in series [3] and in series [5] were greater than 800 nM, 64 nM and 3.8 nM, respectively. In [6], the “inhibition (INH)” value is “Active”.

For `O=C(/C=C/c1cccc2c1N(Cc1ccc(Cl)cc1Cl)C(=O)C2)NS(=O)(=O)c1cc(Cl)c(Cl)s1`, the remaining at 0.5 h is 46.3% in [1], 56.8% in series [4], 76.9% in series [8] and 76.8% in [7]. Further, the IC50 in series [3] was 92.8 nM; in [5], 2.9 nM.

Regarding `O=C(/C=C/c1cccc2c1N(Cc1ccc3ccccc3c1)C(=O)C2)NS(=O)(=O)c1cc(Cl)c(Cl)s1`, the remaining at 0.5 h in series [1] stood at 32.9%; in [4], 63.8%; in series [9], 79.5%; in series [7], 105%. In series [2], the EC50 worked out at 27 nM. The half-inhibitory concentration (IC50) stood at 5.4 nM in series [3] and 1.3 nM in series [5].

On to `O=C(/C=C/c1cccc2c1N(Cc1ccc3ccccc3c1)C(=O)C2(F)F)NS(=O)(=O)c1cccs1`, for which the IC50 in [2] was greater than 800 nM; in series [5], 202 nM; in series [10], “Active”. Moreover, the “inhibition (INH)” value in [6] is recorded as “Active”.
